Test results reported in ChEMBL document CHEMBL1649079, “Pipecolic acid derivatives as small-molecule inhibitors of the Legionella MIP protein” (J Med Chem, 2011).
Calls of active or inactive are those of the source. The rule behind the calls is not given here.

Tests used:
[1] = molecular target: Outer membrane protein MIP (Legionella pneumophila, UniProt Q70YI1)
[2] = molecular target: T1, Peptidyl-prolyl cis-trans isomerase FKBP1A (Homo sapiens, UniProt P62942); assay: Inhibition of PPIase activity of human FKBP12 expressed in Escherichia coli by spectrophotometry
T1 sequence (P62942 whole entry): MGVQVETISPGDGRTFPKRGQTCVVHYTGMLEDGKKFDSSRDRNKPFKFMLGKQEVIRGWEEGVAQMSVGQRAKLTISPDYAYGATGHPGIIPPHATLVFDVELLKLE
Summary of the method: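 Chymotrypsin-coupled PPIase assay using 20 nM FKBP12 and 40 μM succinyl-Ala-Phe-Pro-Phe-4-nitroanilide. Enzyme and substrate preincubated with or without various inhibitor concentrations for 4 min at 10 °C in 35 mM HEPES/NaOH, pH 7.8.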

[3] = molecular target: T1, Peptidyl-prolyl cis-trans isomerase FKBP1A; assay: Inhibition of FKBP12
Legionella pneumophila [4] = assay: Antibacterial activity against wild type Legionella pneumophila Philadelphia-1 JR32 infected in human U937 cells at 50 uM after 24 to 48 hrs; assay type: functional, organism-based; details: U-937
Summary of the method: (§1)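 U937 macrophage-like cells infected at MOI 10, with or without 50 μM compound kept present throughout incubation. Extracellular bacteria killed with gentamicin 2 h post-infection. Infection samples plated on BCYE agar for CFU counts immediately and after 24 and 48 h.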

Legionella pneumophila [5] = assay: Antibacterial activity against MIP protein-deficient Legionella pneumophila JR32-2 infected in human U937 cells at 50 uM after 24 to 48 hrs; assay type: functional, organism-based
Summary of the method: as §1

Escherichia coli = assay: Antibacterial activity against Escherichia coli HB101 infected in human U937 cells at 50 uM after 24 to 48 hrs; assay type: functional, cell-based; details: U-937
Summary of the method: as §1

Sequence of Outer membrane protein MIP (Q70YI1 21-233 limits assumed): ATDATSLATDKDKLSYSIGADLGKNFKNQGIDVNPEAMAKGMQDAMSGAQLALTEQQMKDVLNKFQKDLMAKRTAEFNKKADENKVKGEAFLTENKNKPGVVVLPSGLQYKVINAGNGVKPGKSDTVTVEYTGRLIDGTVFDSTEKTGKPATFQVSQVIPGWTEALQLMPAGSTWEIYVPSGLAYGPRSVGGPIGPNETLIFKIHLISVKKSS

| SMILES | IC50 [1] [nM] | IC50 [2] [nM] | other results |
| --- | --- | --- | --- |
| CCOC(=O)C1CCCCN1S(=O)(=O)Cc1ccccc1 (stereo not drawn) | 87000 | 2600 |  |
| CCC(C)C(=O)C(=O)N1CCCCC1C(=O)OC(CCc1ccccc1)c1ccccc1 (stereo not drawn) | > 100000 | > 30000 |  |
| CCOC(=O)C1CCCCN1C(=O)C(=O)C(C)CC (stereo not drawn) | > 100000 | > 30000 |  |
| COc1cc(CCCOC(=O)[C@@H]2CCCCN2S(=O)(=O)Cc2ccccc2)cc(OC)c1OC |  | 200 | Ki [3]: 230 nM; Activity (Legionella pneumophila [4]): inactive |
| CCOC(=O)C1CCCCN1S(=O)(=O)c1cccc([N+](=O)[O-])c1 (stereo not drawn) | > 100000 | 2800 |  |
| O=C(OCCCc1cccnc1)C1CCCCN1S(=O)(=O)c1cccc([N+](=O)[O-])c1 (stereo not drawn) | 32000 | 150 |  |
| COc1cc(CCCOC(=O)C2CCCCN2S(=O)(=O)c2cccc(N)c2)cc(OC)c1OC (stereo not drawn) | > 100000 | 260 |  |
| COc1cc(CCCOC(=O)C2CCCCN2S(=O)(=O)Cc2ccccc2)cc(OC)c1OC (racemic) |  | 200 |  |
| CCC(C)C(=O)C(=O)N1CCCCC1C(=O)OCCCc1cc(OC)c(OC)c(OC)c1 (stereo not drawn) | > 100000 | 4200 |  |
| Nc1cccc(S(=O)(=O)N2CCCCC2C(=O)OCCCc2cccnc2)c1 (stereo not drawn) | > 100000 | 320 |  |
| COc1cc(CCCOC(=O)C2CCCCN2S(=O)(=O)c2ccccc2)cc(OC)c1OC (stereo not drawn) |  | 120 |  |
| CO[C@H]1C[C@@H]2CC[C@@H](C)[C@@](O)(O2)C(=O)C(=O)N2CCCC[C@H]2C(=O)O[C@H]([C@H](C)C[C@@H]2CC[C@@H](O)[C@H](OC)C2)CC(=O)[C@H](C)/C=C(\C)[C@@H](O)[C@@H](OC)C(=O)[C@H](C)C[C@H](C)/C=C/C=C/C=C/1C |  |  | Activity (Legionella pneumophila [4]): Active; Activity (Legionella pneumophila [5]): Active; Activity (Escherichia coli): Active |
| COc1cc(CCCOC(=O)C2CCCCN2S(=O)(=O)c2cccc([N+](=O)[O-])c2)cc(OC)c1OC (stereo not drawn) | > 100000 | 70 |  |
| CCOC(=O)C1CCCCN1S(=O)(=O)c1ccccc1 (stereo not drawn) | > 100000 | 3100 |  |
